From ChEMBL document CHEMBL1147044, “Design of helical, oligomeric HIV-1 fusion inhibitor peptides with potent activity against enfuvirtide-resistant virus” (Proc Natl Acad Sci U S A, 2007)
≈ marks a conversion by molar mass, not a printed value.

What was measured:
[1] = Clearance in cynomolgus monkey at 1 to 2 mg/kg, iv; assay type: ADME, organism-based, Macaca fascicularis; set-up: dose 1-2 mg/kg, route intravenous; settings: in vivo
Outline: (§1)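 Male cynomolgus monkeys received a single i.v. dose of about 1–2 mg/kg in isotonic phosphate-mannitol vehicle, given as cassettes (typically n ≤ 8). Plasma was protein-precipitated with 0.5% formic acid in acetonitrile and peptide measured by reversed-phase HPLC. Parameters were fitted with mono- or biexponential models.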

[2] = Half life in cynomolgus monkey at 1 to 2 mg/kg, iv; assay type: ADME, organism-based, Macaca fascicularis; set-up: dose 1-2 mg/kg, route intravenous; settings: in vivo; outline: as §1
[3] = system: Human immunodeficiency virus 1; experiment: Antiviral activity against HIV1 3B infected in human PBMCs by reverse transcriptase assay; assay type: functional, organism-based; settings: Human immunodeficiency virus 1, 3B
Outline: (§2)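 CD8-depleted activated PBMC targets infected at high MOI by spinoculation; infected cells incubated with uninfected targets at 2 × 10⁵ cells per well with serially diluted peptide for 9 days. Fresh compound added and samples taken every 2–3 days. Replication read by reverse transcriptase assay; IC50 from reduction in RT signal relative to infected untreated wells.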

[4] = system: Human immunodeficiency virus 1; experiment: Antiviral activity against HIV1 098 isolate infected in human PBMCs by reverse transcriptase assay; assay type: functional, organism-based; outline: as §2
[5] = system: Human immunodeficiency virus 1; experiment: Antiviral activity against HIV1 098-T20 isolate infected in human PBMCs by reverse transcriptase assay; assay type: functional, organism-based; outline: as §2
[6] = system: Human immunodeficiency virus 1; experiment: Antiviral activity against HIV1 098-T1249 isolate infected in human PBMCs by reverse transcriptase assay; assay type: functional, organism-based; outline: as §2
[7] = system: Human immunodeficiency virus 1; experiment: Antiviral activity against HIV1 098-T651 isolate infected in human PBMCs by reverse transcriptase assay; assay type: functional, organism-based; outline: as §2
[8] = system: Human immunodeficiency virus 1; experiment: Binding affinity to HIV1 gp41 heptad repeat 1 region assessed as thermal stability of HR1/HR2 peptide bundle complex at 1 uM in presence of 8M urea

| Compound | clearance [1] | half-life [2] | IC50 [3] | IC50 [4] | IC50 [5] | IC50 [6] | IC50 [7] | Tm [8] |
| --- | --- | --- | --- | --- | --- | --- | --- | --- |
| CC[C@H](C)[C@H](NC(=O)[C@H](CCC(N)=O)NC(=O)[C@H](C)NC(=O)[C@H](CCC(N)=O)NC(=O)[C@H](CCC(=O)O)NC(=O)[C@H](CC(C)C)NC(=O)[C@H](CC(C)C)NC(=O)[C@H](C)NC(=O)[C@@H](NC(=O)[C@@H](NC(=O)[C@H](CCCCN)NC(=O)[C@H](CCC(N)=O)NC(=O)[C@H](CCC(=O)O)NC(=O)[C@H](Cc1c[nH]c2ccccc12)NC(=O)[C@H](CCC(=O)O)NC(=O)[C@H](CCC(N)=O)NC(=O)[C@@H](N)Cc1c[nH]c2ccccc12)[C@@H](C)CC)[C@@H](C)O)C(=O)N[C@@H](CCC(N)=O)C(=O)N[C@@H](CCC(N)=O)C(=O)N[C@@H](CCC(=O)O)C(=O)N[C@@H](CCCCN)C(=O)N[C@@H](CC(N)=O)C(=O)N[C@@H](CCC(=O)O)C(=O)N[C@@H](Cc1ccc(O)cc1)C(=O)N[C@@H](CCC(=O)O)C(=O)N[C@@H](CC(C)C)C(=O)N[C@@H](CCC(N)=O)C(=O)N[C@@H](CCCCN)C(=O)N[C@@H](CC(C)C)C(=O)N[C@@H](CC(=O)O)C(=O)N[C@@H](CCCCN)C(=O)N[C@@H](Cc1c[nH]c2ccccc12)C(=O)N[C@@H](C)C(=O)N[C@@H](CO)C(=O)N[C@@H](CC(C)C)C(=O)N[C@@H](Cc1c[nH]c2ccccc12)C(=O)N[C@@H](CCC(=O)O)C(=O)N[C@@H](Cc1c[nH]c2ccccc12)C(=O)N[C@@H](Cc1ccccc1)C(=O)O | 0.167 mL/min/kg | 5.9 h | 0.003 µg/mL (≈ 0.601 nM) | 0.013 µg/mL (≈ 2.6 nM) | 0.022 µg/mL (≈ 4.4 nM) | 0.363 µg/mL (≈ 72.7 nM) | 8.14 µg/mL (≈ 1630 nM) | 59 °C |
| CC[C@H](C)[C@H](NC(=O)[C@H](CC(C)C)NC(=O)[C@H](CO)NC(=O)[C@H](Cc1cnc[nH]1)NC(=O)[C@H](NC(=O)[C@H](CC(C)C)NC(=O)[C@H](CO)NC(=O)[C@@H](NC(=O)[C@H](Cc1ccc(O)cc1)NC(=O)[C@H](CC(N)=O)NC(=O)[C@H](CC(N)=O)NC(=O)[C@@H](NC(=O)[C@H](CCC(=O)O)NC(=O)[C@H](CCCNC(=N)N)NC(=O)[C@H](CC(=O)O)NC(=O)[C@H](Cc1c[nH]c2ccccc12)NC(=O)[C@H](CCC(=O)O)NC(=O)[C@H](CCSC)NC(=O)[C@H](Cc1c[nH]c2ccccc12)NC(=O)[C@@H](NC(=O)[C@@H](N)CCSC)[C@@H](C)O)[C@@H](C)CC)[C@@H](C)O)[C@@H](C)CC)C(=O)N[C@@H](CCC(=O)O)C(=O)N[C@@H](CCC(=O)O)C(=O)N[C@@H](CO)C(=O)N[C@@H](CCC(N)=O)C(=O)N[C@@H](CC(N)=O)C(=O)N[C@@H](CCC(N)=O)C(=O)N[C@@H](CCC(N)=O)C(=O)N[C@@H](CCC(=O)O)C(=O)N[C@@H](CCCCN)C(=O)N[C@@H](CC(N)=O)C(=O)N[C@@H](CCC(=O)O)C(=O)N[C@@H](CCC(N)=O)C(=O)N[C@@H](CCC(=O)O)C(=O)N[C@@H](CC(C)C)C(=O)N[C@@H](CC(C)C)C(=O)O | 7.2 mL/min/kg | 0.3 h | 0.008 µg/mL (≈ 1.79 nM) | 0.033 µg/mL (≈ 7.36 nM) | 0.06 µg/mL (≈ 13.4 nM) | 0.151 µg/mL (≈ 33.7 nM) | 7.6 µg/mL (≈ 1700 nM) | 68 °C |
| CC[C@H](C)[C@H](NC(=O)[C@H](CC(C)C)NC(=O)[C@H](CO)NC(=O)[C@H](Cc1cnc[nH]1)NC(=O)[C@@H](NC(=O)[C@H](CC(C)C)NC(=O)[C@H](CO)NC(=O)[C@@H](NC(=O)[C@H](Cc1ccc(O)cc1)NC(=O)[C@H](CC(N)=O)NC(=O)[C@H](CC(N)=O)NC(=O)[C@@H](NC(=O)[C@H](CCC(=O)O)NC(=O)[C@H](CCCNC(=N)N)NC(=O)[C@H](CC(=O)O)NC(=O)[C@H](Cc1c[nH]c2ccccc12)NC(=O)[C@H](CCC(=O)O)NC(=O)[C@H](CCSC)NC(=O)[C@H](Cc1c[nH]c2ccccc12)NC(=O)[C@@H](NC(=O)[C@@H](N)CCSC)[C@@H](C)O)[C@@H](C)CC)[C@@H](C)O)[C@@H](C)CC)C(=O)N[C@@H](CCC(=O)O)C(=O)N[C@@H](CCC(=O)O)C(=O)N[C@@H](CO)C(=O)N[C@@H](CCC(N)=O)C(=O)N[C@@H](CC(N)=O)C(=O)N[C@@H](CCC(N)=O)C(=O)N[C@@H](CCC(N)=O)C(=O)N[C@@H](CCC(=O)O)C(=O)N[C@@H](CCCCN)C(=O)N[C@@H](CC(N)=O)C(=O)N[C@@H](CCC(=O)O)C(=O)N[C@@H](CCC(N)=O)C(=O)N[C@@H](CCC(=O)O)C(=O)N[C@@H](CC(C)C)C(=O)N[C@@H](CC(C)C)C(=O)N[C@@H](CCC(=O)O)C(=O)N[C@@H](CC(C)C)C(=O)O | 6.2 mL/min/kg | 1.2 h | 0.008 µg/mL (≈ 1.69 nM) | 0.032 µg/mL (≈ 6.78 nM) | 0.039 µg/mL (≈ 8.26 nM) | 0.137 µg/mL (≈ 29 nM) | 4.97 µg/mL (≈ 1050 nM) | 74 °C |
| CC[C@H](C)[C@H](NC(=O)[C@H](C)NC(=O)[C@H](CCCNC(=N)N)NC(=O)[C@H](CC(=O)O)NC(=O)[C@H](Cc1c[nH]c2ccccc12)NC(=O)[C@H](C)NC(=O)[C@H](CCC(=O)O)NC(=O)[C@H](Cc1c[nH]c2ccccc12)NC(=O)[C@@H](NC(=O)[C@@H](N)[C@@H](C)O)[C@@H](C)O)C(=O)N[C@@H](C)C(=O)N[C@@H](CCC(=O)O)C(=O)N[C@@H](Cc1ccc(O)cc1)C(=O)N[C@@H](C)C(=O)N[C@@H](C)C(=O)N[C@@H](CCCNC(=N)N)C(=O)N[C@H](C(=O)N[C@@H](CCC(=O)O)C(=O)N[C@@H](C)C(=O)N[C@@H](CC(C)C)C(=O)N[C@H](C(=O)N[C@@H](CCCNC(=N)N)C(=O)N[C@@H](C)C(=O)N[C@@H](C)C(=O)N[C@@H](CCC(N)=O)C(=O)N[C@@H](CCC(=O)O)C(=O)N[C@@H](CCC(N)=O)C(=O)N[C@@H](CCC(N)=O)C(=O)N[C@@H](CCC(=O)O)C(=O)N[C@@H](CCCCN)C(=O)N[C@@H](CC(N)=O)C(=O)N[C@@H](CCC(=O)O)C(=O)N[C@@H](C)C(=O)N[C@@H](C)C(=O)N[C@@H](CC(C)C)C(=O)N[C@@H](CCCNC(=N)N)C(=O)N[C@@H](CCC(=O)O)C(=O)N[C@@H](CC(C)C)C(=O)O)[C@@H](C)CC)[C@@H](C)CC | 0.717 mL/min/kg | 16.3 h | 0.007 µg/mL (≈ 1.59 nM) | 0.018 µg/mL (≈ 4.08 nM) | 0.025 µg/mL (≈ 5.66 nM) | 0.015 µg/mL (≈ 3.4 nM) | 0.021 µg/mL (≈ 4.76 nM) | 86 °C |
| CC[C@H](C)[C@H](NC(=O)[C@H](C)NC(=O)[C@H](CCCNC(=N)N)NC(=O)[C@H](CC(=O)O)NC(=O)[C@H](Cc1c[nH]c2ccccc12)NC(=O)[C@H](C)NC(=O)[C@H](CCC(=O)O)NC(=O)[C@H](Cc1c[nH]c2ccccc12)NC(=O)[C@@H](NC(=O)[C@@H](N)[C@@H](C)O)[C@@H](C)O)C(=O)N[C@@H](C)C(=O)N[C@@H](CCC(=O)O)C(=O)N[C@@H](Cc1ccc(O)cc1)C(=O)N[C@@H](C)C(=O)N[C@@H](C)C(=O)N[C@@H](CCCNC(=N)N)C(=O)N[C@H](C(=O)N[C@@H](CCC(=O)O)C(=O)N[C@@H](C)C(=O)N[C@@H](CC(C)C)C(=O)N[C@H](C(=O)N[C@@H](CCCNC(=N)N)C(=O)N[C@@H](C)C(=O)N[C@@H](CC(C)C)C(=O)N[C@@H](CCC(N)=O)C(=O)N[C@@H](CCC(=O)O)C(=O)N[C@@H](CC(C)C)C(=O)N[C@@H](CCC(N)=O)C(=O)N[C@@H](CCC(=O)O)C(=O)N[C@@H](CCCCN)C(=O)N[C@@H](CC(N)=O)C(=O)N[C@@H](CCC(N)=O)C(=O)N[C@@H](C)C(=O)N[C@H](C(=O)N[C@@H](CC(C)C)C(=O)N[C@@H](CCCNC(=N)N)C(=O)N[C@@H](CCC(=O)O)C(=O)N[C@@H](CC(C)C)C(=O)O)[C@@H](C)CC)[C@@H](C)CC)[C@@H](C)CC | – | – | – | – | – | – | – | 84 °C |
| H-MTWEAWDRAIAEYAARIEALIRAAQEQQEKNEAALREL-OH | 0.533 mL/min/kg | 5.1 h | 0.007 µg/mL | 0.026 µg/mL | 0.033 µg/mL | 0.014 µg/mL | 0.021 µg/mL | – |
| H-MTWMAWDRAIANYAALIHALIEAAQNQQEKNEAALLEL-OH | – | – | 0.061 µg/mL | 0.079 µg/mL | 0.079 µg/mL | 0.12 µg/mL | 0.25 µg/mL | – |
| H-TTWEAWDRAIAEYAARIEALIRAAQELQEKLEAALREL-OH | 0.0333 mL/min/kg | 30.8 h | 0.172 µg/mL | 0.6 µg/mL | 0.416 µg/mL | 0.555 µg/mL | 0.987 µg/mL | 92 °C |
| H-TTWEAWDRAIAEYAARIEALIRAAQELQEKNEAALREL-OH | 0.433 mL/min/kg | 7.6 h | 0.007 µg/mL | 0.021 µg/mL | 0.035 µg/mL | 0.03 µg/mL | 0.02 µg/mL | 89 °C |
| H-TTWEAWDRAIAEYAARIEALIRAAQEQQEKLEAALREL-OH | 0.15 mL/min/kg | 17.9 h | 0.012 µg/mL | 0.045 µg/mL | 0.028 µg/mL | 0.025 µg/mL | 0.044 µg/mL | 86 °C |
| H-TTWEAWDRAIAEYAARIEALIRAAQEQQEKNEAILREL-OH | 1.1 mL/min/kg | 3.4 h | 0.007 µg/mL | 0.021 µg/mL | 0.034 µg/mL | 0.024 µg/mL | 0.039 µg/mL | – |
| H-TTWEAWDRAIAEYAARIEALIRALQELQEKLEAILREL-OH | 0.05 mL/min/kg | 35.4 h | 3.16 µg/mL | > 20 µg/mL | > 20 µg/mL | > 20 µg/mL | > 20 µg/mL | – |
| H-TTWEAWDRAIAEYAARIEALIRALQELQEKNEAILREL-OH | 0.15 mL/min/kg | 9.6 h | 0.065 µg/mL | 0.118 µg/mL | 0.154 µg/mL | 0.192 µg/mL | > 20 µg/mL | – |
| H-TTWEAWDRAIAEYAARIEALIRALQEQQEKNEAALREL-OH | 0.167 mL/min/kg | 15.2 h | 0.011 µg/mL | 0.035 µg/mL | 0.028 µg/mL | 0.035 µg/mL | 0.05 µg/mL | – |
| H-TTWEEWDREINEYTSRIESLIRESQEQQEKNEQELREL-OH | – | – | 0.012 µg/mL | 0.021 µg/mL | 0.056 µg/mL | 0.037 µg/mL | 0.167 µg/mL | 80 °C |
